Screens (PubChem BioAssay)
This is a sample that favours compounds with a hit; in the whole collection about 9.2% have one here.
PTEN del growth: PTEN-deleted cell growth suppression. HCT116 PTEN-null viability, CellTiter-Glo, 60 h; active compounds read low. viability, % at 10 µM. 1.2% of 140,000 active. AID 827;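 active = viability at or below a set limit, 4 SD under the median of all tested compounds, cut at about 3.7% in these data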;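 also: PTEN knockout HCT116 line with beta catenin targeted HCT116 as companion control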
Lmaj promast: reduces viability of Leishmania major promastigotes | resazurin fluorescence viability | inhibition, % at 10 µM | 9% of 200,000 active; in the data active = inhibition above about 50%;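 also: promastigotes grown with compound for 44 hours at 28 °C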
Dynein transport: blocks dynein driven cargo transport along microtubules | z-score, hits read low | 0.47% of 220,000 active | 3617.4 mouse cells, GR-EGFP nuclear translocation imaging; test concentration mostly 20 µM; stimulated with dexamethasone, 1 µM; active compounds read low;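 active = plate z-score of nuclear minus cytoplasmic receptor signal below a set negative limit, without overly bright fluorescence or cell loss, cut at about -3.5 in these data, passing the limit was not always enough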;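 also: z-score of nuclear minus cytoplasmic ring GR-EGFP intensity difference per well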
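Buffer or medium: Induction medium lacking tetracycline, stripped serum | Also added: Dexamethasone agonist, 1.0 µM final, for 30 min | Timing: 48 h induction, 1 h compound, 30 min dex at 37 °C | Detection: Formaldehyde fixation, Hoechst nuclear stain, 10x automated fluorescence imaging | Measure: Nuclear versus cytoplasmic GR-EGFP signal, averaged per well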
bCat KO growth: beta-catenin-lacking colon tumor cell growth suppression. viability, % at 10 µM. AID 818. 1.5% of 140,000 active. HCT116 beta-catenin knockout viability, CellTiter-Glo, 60 h; active compounds read low;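 active = viability at or under a set limit, the compound median less 4 SD, cut at about 6% in these data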
Autophagy HCS: autophagy modulation, high-content screen; calls only at 10 µM (by protocol); AID 463193; 0.98% of 190,000 active; MEF GFP-LC3 puncta imaging; test concentration mostly 10 µM;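 active = percentage of spot-positive cells more than 3 SD above its plate mean, without a fluorescence outlier flag or 80% toxicity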
Each line names hits and unclear results; the compound was inactive in the other large screens.

Clc1ccccc1Cc1noc(CN2CCN(Cc3ccccn3)CC2)n1	none (no result: PTEN del growth, bCat KO growth)
Cc1cccc(NC(=O)[C@H](Cc2ccccc2)NC(=O)OCc2ccccc2)c1	Lmaj promast 71
CN1CCN(c2ccc(S(=O)(=O)N3CCCCC3)cc2NC(=O)c2ccc(C#N)cc2)CC1	none
COc1cc(OC)cc(C(=O)NCc2nc(-c3ccccc3)no2)c1	Lmaj promast 68
COc1cccc(N2C(=O)C3C(C2=O)C2C=CC3C23CC3)c1 (centres undefined)	none
CCOC(=O)c1ccccc1Oc1c(F)c(F)nc(NCCO)c1F	Lmaj promast 82
O=C(CCCC(=O)N(c1ccc2c(c1)OCCO2)C(C(=O)NC1CCCCC1)c1ccc(Cl)cc1)Nc1ccccn1 (centres undefined)	Lmaj promast 58
Cc1cccc(NC(=S)NCCSc2ccc(Cl)cc2)c1	none (no result: PTEN del growth, bCat KO growth)
COC(=O)c1ccsc1NC(=O)c1ccc2c(c1)OCCO2	none (no result: PTEN del growth, Lmaj promast, bCat KO growth, Autophagy HCS)
CCOCCCNC(=O)CSc1nc2nc(C)c(Cc3ccccc3)c(C)n2n1	none (no result: PTEN del growth, bCat KO growth)
CN1C(=O)NC(NC(=O)c2cccs2)(C(F)(F)F)C1=O (centres undefined)	none
CCn1c(O)c(N=NC(=O)CNC(=O)c2ccco2)c2ccccc21	none
COc1cccc(-c2cc(C(F)(F)F)c(C#N)c(=O)[nH]2)c1	Autophagy HCS active (no result: PTEN del growth, bCat KO growth)
C/C(=N/N=C1/NC(=O)CC(C(=O)O)S1)c1ccccc1 (centres undefined)	none
COc1ccccc1NC(=O)c1ccc(NC(=O)CSc2n[nH]c(N)n2)cc1	Lmaj promast 65
COc1ccc2nc(-n3c(C)ccc3C)sc2c1	none
COc1ccc(S(=O)(=O)CC2(O)CCN(C(=O)CC(C)C)CC2)cc1	none (no result: PTEN del growth, bCat KO growth)
O=C(NC1CCN(Cc2ccccc2)CC1)C(NS(=O)(=O)c1cccc2nsnc12)c1ccccc1 (centres undefined)	Lmaj promast 51 (no result: PTEN del growth, bCat KO growth)
Cc1c(CCCN)c2ccccc2n1Cc1ccccc1	Lmaj promast 92 (no result: PTEN del growth, bCat KO growth)
COc1ccc(CN2C(=O)C(=O)N(CC(N)=O)C2=O)cc1	none (no result: PTEN del growth, bCat KO growth)
COc1ccc(-n2nc([N+](=O)[O-])c(=NCCC3=CCCCC3)n2O)cc1	Lmaj promast 82 (no result: PTEN del growth, bCat KO growth)
CCc1ccc(C(=O)Cn2ncc(Cl)c(Cl)c2=O)cc1	PTEN del growth 3.0, bCat KO growth 4.8
CCCCN(CC)CCNC(=O)c1nn(-c2ccc(OC)cc2)c(=O)c2c1c1ccccc1n2C	none (no result: PTEN del growth, bCat KO growth)
O=[N+]([O-])c1ccc(N/N=C/c2cn(-c3ccccc3)nc2-c2ccccc2)cc1	Autophagy HCS active
O=C(NNC(=O)c1nn(-c2ccc(F)cc2)ccc1=O)c1ccccc1Cl	none (no result: PTEN del growth, Lmaj promast, bCat KO growth, Autophagy HCS)
COc1ccc(OC)c(N2Cc3cc(C)c(C)cc3C2)c1	Lmaj promast 86.5
COC(=O)CCn1nc(-c2ccc(C)cc2)c2ccccc2c1=O	none (no result: PTEN del growth, bCat KO growth)
CNC(=O)c1ccccc1NC(=O)C1CC(=O)N(c2ccc(OC)cc2)C1 (centres undefined)	none (no result: PTEN del growth, bCat KO growth)
O=C(/C=C/c1cccs1)Nc1ccc(N2CCOCC2)c(S(=O)(=O)Nc2cc(Cl)ccc2Cl)c1	none
O=C(Nc1nc(-c2ccc(S(=O)(=O)N3CCOCC3)cc2)cs1)c1ccccc1	Lmaj promast 73
Oc1c(N=NC(=S)Nc2ccccc2F)c2ccccc2n1Cc1ccc(Cl)cc1	Lmaj promast 96 (no result: PTEN del growth, bCat KO growth)
O=C(Nc1ccccc1)c1nccn1Cc1ccc(F)cc1	none (no result: PTEN del growth, bCat KO growth)
O=C(NC(NC(=S)Nc1cccc(C(=O)O)c1)C(Cl)(Cl)Cl)OCc1ccccc1 (centres undefined)	none
CC(C)OC(=O)C(C)Nc1ccc(F)c(Cl)c1 (centres undefined)	none (no result: PTEN del growth, Lmaj promast, bCat KO growth, Autophagy HCS)
Cc1cccc(-c2nc3ccccc3c(=O)n2NC(=O)/C=C/c2ccc([N+](=O)[O-])cc2)c1	Lmaj promast 52
O=C(/C=C/c1cc[n+](CC(=O)c2ccc3cccc4c3c2CC4)cc1)c1ccc2cccc3c2c1CC3	none (no result: PTEN del growth, Lmaj promast, bCat KO growth, Autophagy HCS)
COc1ccc(CNC(=O)c2noc(C)c2[N+](=O)[O-])cc1	none (no result: PTEN del growth, bCat KO growth)
Nc1cc2nsnc2cc1Br	bCat KO growth 1.8
COc1ccc(-c2nc(NC(=O)c3ccc(OCC(=O)Nc4ccc(F)cc4)c(OC)c3)sc2C)cc1	Lmaj promast 69
O=Cc1c(N2CCN(c3ccccc3)CC2)nc2ccccn2c1=O	Autophagy HCS active (no result: PTEN del growth, bCat KO growth)
CC(C)Cn1c(N)c(C(=O)NCCN2CCOCC2)c2nc3ccccc3nc21	none
COc1cccc(/C=N/NC(=O)c2nc(-c3ccccc3)cc(-c3ccccc3)n2)c1O	Lmaj promast 100
O=C(Nc1ccc(OCC(F)(F)C(F)F)c(C(F)(F)F)c1)c1ccccc1O	Lmaj promast 100, bCat KO growth 5.2
CCc1cccc(OCCn2ccnc2)c1	none
O=C1c2ccccc2NC(c2ccco2)N1O (centres undefined)	none
C[N+](C)(C)CCOC(=O)C1(c2ccccc2)CCCC1	none
COc1ccc(-c2csc(NC(=O)c3ccc(S(=O)(=O)N4CCc5ccccc5C4)cc3)n2)c(OC)c1	Lmaj promast 90
Cc1cccc(NC(=S)NC(=O)c2ccco2)n1	none
CCN1/C(=C/c2ccc3cc(C)cc(C)c3[n+]2CC)Sc2cc(C)ccc21	Lmaj promast 100, Autophagy HCS inconclusive (no result: PTEN del growth, bCat KO growth)
COc1ccc(N2CCN(c3ncccn3)CC2)cc1	none
COC(=O)CC1C(=O)NC2CCCCC2N1C(=O)CCl (centres undefined)	none (no result: PTEN del growth, Lmaj promast, bCat KO growth, Autophagy HCS)
CC(=O)N1CCc2c(sc(NC(=O)c3ccc([N+](=O)[O-])o3)c2C#N)C1	Lmaj promast 98.0 (no result: PTEN del growth, bCat KO growth)
CSc1cccc(NC(=S)N(Cc2ccccc2)Cc2cccnc2)c1	Lmaj promast 95.9 (no result: PTEN del growth, bCat KO growth)
COP(=O)(OC)c1nc(-c2cccc3ccccc23)oc1NCCc1ccccc1	Lmaj promast 71
Cc1ccc(OCCCn2ccnc2)c([N+](=O)[O-])c1	Lmaj promast 72.1
COc1ccc(C2C(C#N)=C(N)OC3=C2C(=O)CCC3)cc1Cn1cc([N+](=O)[O-])cn1 (centres undefined)	none
O=C(CCC1CCCN(C(=O)Cn2cnnn2)C1)NCc1ccc(F)c(F)c1 (centres undefined)	none (no result: PTEN del growth, bCat KO growth)
COc1cccc(/C=N/NC(=O)c2ccc3nc[nH]c3c2)c1O	none (no result: PTEN del growth, Lmaj promast, bCat KO growth, Autophagy HCS)
COc1ccc2cc3cc(C(=O)NCC4COc5ccccc5O4)oc3nc2c1 (centres undefined)	none
CCN1C(=O)CC(N2CCN(C(c3ccccc3)c3ccccc3)CC2)C1=O (centres undefined)	none
COc1ccc(/C=N/NC(=O)c2ccn[nH]2)cc1COc1ccc(F)cc1	none
NC(=O)C1(c2ccccc2)CCOCC1	Autophagy HCS active
Cc1cc(C(=O)Nc2ccccc2)oc1C	Lmaj promast 56
COc1ccccc1NC(=S)N(Cc1ccco1)Cc1cc2cc(C)cc(C)c2[nH]c1=O	Lmaj promast 84.5
